Compounds with a hit are over-represented: about 2.6% of the library has one in this group of screens.
UCH37 inh – human UCH37 deubiquitinating enzyme inhibition. Q9Y5K5. purified proteasome/UCH37, Ub-AMC cleavage fluorescence. inhibition, % (test concentration not listed). hit rate 0.33% among 330,000;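 active = mean inhibition over replicate wells above about 20%, limit read from the data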
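Material: human UCH37 enzyme supplied as purified proteasome complex. Measure: % inhibition of Ub-AMC cleavage fluorescence. Medium: pH 7.4 Tris-HCl (50 mM) with ovalbumin, ATP-MgCl2, DTT. Times: 30 min preincubation with enzyme, 25 min cleavage at room temperature. Detection: AMC fluorescence intensity at 355/460 nm.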
SENP6 inh – inhibitors of human SENP6 protease. Q9GZR1. hit rate 1.8% among 330,000. inhibition, % at 10 µM. AID 2599. Recombinant SENP6 catalytic domain, aminoluciferin luminescence;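 active = inhibition above about 50% at the single tested dose, limit read from the data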
SENP8 block-1 – inhibitors of human SENP8 protease. Q96LD8. recombinant SENP8, Nedd8 substrate fluorescence. inhibition, % at 20 µM. hit rate 0.64% among 360,000; in the data active = inhibition mostly above about 40%, no sharp cut-off; inactive = mostly below about 27%
Target sequence (Q96LD8 whole entry, looked up): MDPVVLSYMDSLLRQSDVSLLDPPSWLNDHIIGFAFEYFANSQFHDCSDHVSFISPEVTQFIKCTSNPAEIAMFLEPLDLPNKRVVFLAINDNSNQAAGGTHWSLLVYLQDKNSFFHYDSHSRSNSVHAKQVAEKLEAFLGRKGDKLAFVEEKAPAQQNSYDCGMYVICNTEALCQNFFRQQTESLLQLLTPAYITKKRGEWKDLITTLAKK
SENP1 FRET inh – blocks the human SENP1 SUMO protease catalytic domain. Q9P0U3. recombinant SENP1 catalytic domain, CyPet-SUMO1-YPet FRET cleavage. inhibition, % at 10 µM. hit rate 0.21% among 360,000. AID 624204;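 active = inhibition at least 30% at 10 µM, raw YFP signal under a set limit, fluorescence ratio 0.5 to 1.5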
Target sequence (Q9P0U3 419-644 limits assumed): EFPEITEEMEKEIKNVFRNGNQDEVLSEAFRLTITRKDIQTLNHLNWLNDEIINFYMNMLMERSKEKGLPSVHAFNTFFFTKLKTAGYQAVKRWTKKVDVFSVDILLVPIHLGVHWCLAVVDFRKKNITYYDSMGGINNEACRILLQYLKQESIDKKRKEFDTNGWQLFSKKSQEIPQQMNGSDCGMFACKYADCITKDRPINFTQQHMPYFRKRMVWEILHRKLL
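material = recombinant human SENP1 catalytic domain, His6-tagged | quantity = 20 pM enzyme | reagent = 25 nM SUMO1 FRET substrate | compound dosing = 10 µM single point, 0.5% DMSO | timing = 50 min enzyme reaction, room temperature, light-protected | detection = FRET, CFP and YFP emission | control set = no-enzyme low, enzyme-DMSO high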
SENP7 inh – SENP7 protease inhibition | Q9BQF6 | recombinant SENP7, Z-RLRGG-aminoluciferin luminescence, 40 min | inhibition, % at 5 µM | hit rate 1.5% among 330,000 | AID 434973;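 active = inhibition above about 50% at the single test dose, limit read from the data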
SENP8 block-2 – blocks the human protease SENP8. hit rate 1.2% among 330,000. Q96LD8. purified SENP8, Z-RLRGG-aminoluciferin cleavage, luminescence. inhibition, % at 10 µM. AID 2540; in the data active = inhibition above about 50%
SENP8 conf – human SENP8 inhibition, confirmed; shares compounds with SENP7 inh; Recombinant SENP8, Z-RLRGG-aminoluciferin luminescence, 60 min; inhibition, % at 12.5 µM; hit rate 40% among 6,200; AID 488912;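 active = mean inhibition across replicates above about 50%, limit read from the data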
SENP6 confirm – confirmation of human SENP6 protease inhibitors | shares compounds with SENP7 inh | recombinant SENP6, Z-RLRGG-aminoluciferin luminescence | inhibition, % at 12.5 µM | hit rate 58% among 6,200
SENP7 confirm – human SENP7 inhibition, confirmed; shares compounds with SENP7 inh; inhibition, % at 12.5 µM; recombinant SENP7, Z-RLRGG-aminoluciferin luminescence, 40 min; hit rate 69% among 6,200
Casp3 select – inhibits human caspase-3 in SENP selectivity test | shares compounds with SENP7 inh | purified caspase-3, Z-DEVD-aminoluciferin luminescence, 60 min | inhibition, % at 12.5 µM | hit rate 60% among 6,200 | AID 488918;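 active = mean inhibition above about 50%, limit read from the data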
Target sequence (P42574 28-227 limits assumed): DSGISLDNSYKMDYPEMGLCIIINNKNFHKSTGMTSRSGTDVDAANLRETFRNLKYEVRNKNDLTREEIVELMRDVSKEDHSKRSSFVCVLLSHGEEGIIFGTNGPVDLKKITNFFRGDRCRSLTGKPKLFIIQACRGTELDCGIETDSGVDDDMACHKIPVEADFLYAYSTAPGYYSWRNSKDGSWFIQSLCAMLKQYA
Luc interf – counter-screen for SENP inhibitors: luminescence interference; shares compounds with SENP7 inh; AID 488919; hit rate 39% among 6,200; inhibition, % at 12.5 µM; Pre-incubated SENP8/Z-RLRGG-aminoluciferin, luciferase luminescence interference;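 active = mean inhibition above about 50% when retested at one dose, limit read from the data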
Each line names hits and unclear results; the compound was inactive in the other large screens (follow-up assays come after a bar, where shown).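 The calls were made as follows, unless noted: active = mean inhibition above about 50% in the one-dose retest (limit read from the data); inactive = the rest.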

CCc1ccc(OCc2nc(-c3ccccn3)no2)c(Br)c1	SENP6 inh 92.9, SENP7 inh 90.9, SENP8 block-2 90.5 | SENP8 conf 95.1 | SENP6 confirm 96.3 | SENP7 confirm 100.9 | Casp3 select 87.1 | Luc interf 79.1
COc1ccc2c(c1)-c1nc(N=Cc3ccc(O)cc3)sc1CC2	none (no result: SENP6 inh, SENP8 block-1, SENP1 FRET inh, SENP7 inh, SENP8 block-2)
CCCOc1cccc(C(=O)Nc2ccc3c(c2)OCCO3)c1	SENP6 inh 77.1, SENP7 inh 66.2, SENP8 block-2 53.1 | SENP8 conf 69.3 | SENP6 confirm 66.6 | SENP7 confirm 86.1 | Casp3 select 59.3 | Luc interf 54.8
COC(=O)c1ccc(-c2nc(-c3ccc(Br)o3)no2)cc1	SENP7 inh 52 | SENP8 conf inactive | SENP6 confirm inactive | SENP7 confirm inactive | Casp3 select inactive | Luc interf inactive
CCOC(=O)CC(=O)CSc1nc2ccc(C)cc2cc1C#N	none
CC1=NN(c2ccccc2)C(=O)/C1=C\c1sccc1C	none
O=[N+]([O-])c1cc(-c2cnc3ccccc3n2)ccc1Cl	SENP7 inh 51 | SENP8 conf inactive | SENP6 confirm inactive | SENP7 confirm inactive | Casp3 select inactive | Luc interf inactive
COc1ccc(OC)c(NC(=O)c2cc3n(n2)C(C(F)(F)F)CC(c2ccc4c(c2)OCO4)N3)c1 (stereo not drawn)	none
Cc1nn(C)c(Cl)c1C=NOC(=O)c1ccccc1	none (no result: SENP6 inh, SENP8 block-1, SENP1 FRET inh, SENP7 inh, SENP8 block-2)
CCOC(=O)Cc1csc(NN=Cc2ccc(N(C)C)cc2)n1	none (no result: SENP6 inh, SENP8 block-1, SENP1 FRET inh, SENP7 inh, SENP8 block-2)
Clc1ccc(-c2csc(NN=Cc3ccc4c(c3)OCO4)n2)cc1	none (no result: SENP6 inh, SENP8 block-1, SENP1 FRET inh, SENP7 inh, SENP8 block-2)
O=C(Nc1ccc(F)cc1)Nc1ccc(N2CCOCC2)c2nonc12	SENP7 inh 57.3 | SENP8 conf inactive | SENP6 confirm inactive | SENP7 confirm inactive | Casp3 select inactive | Luc interf inactive
CC(=O)Nc1ccc(NC(=O)Nc2ccc3c(c2)N(C)C(=O)CS3)cc1	none
COc1cc(OC)cc(C(=O)Nc2ccc3nc4n(c(=O)c3c2)CCCC4)c1	SENP6 inh 87, SENP7 inh 86, SENP8 block-2 77 | SENP8 conf 58 | SENP6 confirm 82 | SENP7 confirm 96 | Casp3 select 92 | Luc interf 80
NC(=O)c1cccc(-c2noc(-c3ccccc3F)n2)c1	SENP6 inh 74.0, SENP7 inh 57.3, SENP8 block-2 55.6 | SENP8 conf inactive | SENP6 confirm 51.5 | SENP7 confirm 81.2 | Casp3 select 66.5 | Luc interf inactive
Cc1ccc(-c2nnc(-c3ccccc3Br)o2)cc1	SENP6 inh 90, SENP7 inh 83, SENP8 block-2 86 | SENP8 conf inactive | SENP6 confirm 88 | SENP7 confirm 98 | Casp3 select 74 | Luc interf 76
COc1ccccc1N1CCN(/N=C/c2ccc([N+](=O)[O-])cc2)CC1	SENP6 inh 67.7, SENP7 inh 63.6, SENP8 block-2 54.2 (no result: UCH37 inh) | SENP8 conf inactive | SENP6 confirm inactive | SENP7 confirm 90.9 | Casp3 select inactive | Luc interf inactive
Nc1ccc(C(=O)OCC(=O)NC(=O)c2ccccc2)cc1[N+](=O)[O-]	none
Cc1ccc2nc(-c3ccc(NC(=O)CSc4nc(N)cc(=O)[nH]4)cc3)sc2c1	none
Brc1ccc(-c2nnc(-c3ccc4c(c3)OCO4)o2)o1	SENP7 inh 61 | SENP8 conf inactive | SENP6 confirm inactive | SENP7 confirm inactive | Casp3 select inactive | Luc interf inactive
O=C(CCCN1C(=O)/C(=C/c2ccccc2Cl)SC1=S)N1CCCC1	SENP6 inh 74, SENP7 inh 68, SENP8 block-2 84 | SENP8 conf 85 | SENP6 confirm 84 | SENP7 confirm 88 | Casp3 select 61 | Luc interf inactive
COc1ccc(-c2cccc(NC(=O)c3ccco3)c2)nn1	none
c1ccc2nc(-c3nc4ccccc4[nH]3)ccc2c1	SENP6 inh 96.9, SENP7 inh 99.7, SENP8 block-2 96.6 | SENP8 conf 94.8 | SENP6 confirm 97.5 | SENP7 confirm 103.4 | Casp3 select 98.2 | Luc interf inactive
CC(CCC(C)C)=NNC(=S)Nc1cc(S(=O)(=O)N2CCOCC2)ccc1N1CCOCC1	none (no result: SENP6 inh, SENP8 block-1, SENP1 FRET inh, SENP7 inh, SENP8 block-2)
O=C(NN=Cc1ccc(OCCCF)cc1)c1ccc(C(F)(F)F)cc1	none (no result: SENP6 inh, SENP8 block-1, SENP1 FRET inh, SENP7 inh, SENP8 block-2)
O=C(c1ccc(F)cc1)c1cc2ccc(O)cc2oc1=O	SENP6 inh 97, SENP7 inh 99, SENP8 block-2 97 | SENP8 conf 99 | SENP6 confirm 100 | SENP7 confirm 103 | Casp3 select 98 | Luc interf 98
Cc1cc(C)nc(SCc2ccc(Br)cc2)n1	SENP7 inh 60 | SENP8 conf inactive | SENP6 confirm inactive | SENP7 confirm inactive | Casp3 select inactive | Luc interf inactive
C=CCn1c(N)c(C(=O)OCCC)c2nc3ccccc3nc21	none
CC(=O)Nc1ccc(C(=O)COC(=O)C2CCCCC2)c(F)c1	SENP6 inh 78, SENP7 inh 58, SENP8 block-2 57 | SENP8 conf inactive | SENP6 confirm inactive | SENP7 confirm 80 | Casp3 select inactive | Luc interf inactive
Cc1ccc(C)c(S(=O)(=O)C(C#N)c2nc3ccccc3nc2N2CCOCC2)c1 (stereo not drawn)	none
Cc1ccc(/C=C/C2=NN(C)C(=O)CC2)cc1	UCH37 inh 21, SENP7 inh 86, SENP8 block-2 76 | SENP8 conf 75 | SENP6 confirm 81 | SENP7 confirm 98 | Casp3 select 93 | Luc interf 62
COc1cc(OC)c(C2Nc3cccc4cccc(c34)N2)c(OC)c1	SENP6 inh 58 | SENP8 conf inactive | SENP6 confirm inactive | SENP7 confirm inactive | Casp3 select inactive | Luc interf inactive
Cc1cnc(NC(=O)C2COc3ccccc3O2)s1 (stereo not drawn)	SENP6 inh 58, SENP7 inh 65, SENP8 block-2 52 | SENP8 conf 69 | SENP6 confirm 68 | SENP7 confirm 89 | Casp3 select 79 | Luc interf 73
Nc1ccc(N2CCN(c3ccc(F)cc3)CC2)cc1	none
CC(=O)Nc1nc2ccc(Br)cc2s1	SENP6 inh 80, SENP7 inh 70, SENP8 block-2 56 | SENP8 conf 72 | SENP6 confirm 69 | SENP7 confirm 92 | Casp3 select 74 | Luc interf 59
